Results as given in PubChem BioAssay.
Records with an inconclusive call do not appear.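 The calls were made as follows, unless noted: active = RAM network inhibition above 8.4% in each of two replicates, 3 SD over the compound average; inconclusive = above 8.4% inhibition in only one replicate; inactive = 8.4% inhibition or less in each replicate.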

What was measured:
[1] = S. cerevisiae growth inhibition in permissive medium (OD615), pilot counter-assay for S. cerevisiae lifespan shortening project, permissive growth control (AID 705;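 active = growth inhibition above 25% in both replicates, a cutoff set 3 SD above the mean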); conditions: OD615, 24 h, at 10 µM, stronger effect = higher value
Procedure, shortened: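 assay system = Saccharomyces cerevisiae strain carrying genetically modified DeaD replicative-lifespan system | medium = SC raffinose/galactose permissive medium | dosing = 10 µM single dose, 0.25% DMSO | schedule = 24 h compound exposure at 30 °C after 4 h pre-growth | measured by = OD at 615 nm | read-out basis = growth inhibition from lowered OD615 after 24 h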

[2] = S. cerevisiae growth inhibition in restrictive medium, OD615, pilot screen, restrictive growth control, yeast lifespan reduction project (AID 706;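 active = growth inhibition above a set limit, 3 SD over mean compound inhibition, in both replicates, cut at about 43% in these data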;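 also: modified DeaD lifespan yeast strain shifted to restrictive glucose medium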); conditions: OD615, 48 h, at 10 µM, stronger effect = higher value
Procedure, shortened: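 Buffer or medium: CSMM-D glucose medium. Material: genetically modified Saccharomyces cerevisiae, DeaD replicative lifespan assay strain. Times: 48 h compound exposure at 30 °C. Measured by: optical density at 615 nm.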

[3] = doxorubicin toxicity protection in MRP-1 cells – H69AR cells, CellTiter-Glo, duplicate, MRP-1 activator project, pilot screen (AID 807;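 active = viability increase at or above a cutoff of the median across tested compounds plus 3 SD, cut at about 8.5% in these data, passing the limit was not always enough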;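 also: compound pretreatment 18-22 h then 72 h combined with doxorubicin; 0% = doxorubicin alone and 100% = vehicle without doxorubicin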); conditions: H69AR viability with doxorubicin, CellTiter-Glo luminescence; at 10 µM; stronger effect = higher value
[4] = viability of HCT116 without oncogenic beta-catenin – human colon tumor cells, pilot screen (AID 823;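 active = cell viability at or below a set limit in both duplicate runs, the limit being the all-compound median minus 4 SD, cut at about 23% in these data, passing the limit was not always enough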;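 also: 0% = wells killed by 20 µM Hyamine and 100% = untreated DMSO cell wells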); conditions: HCT116 beta-catenin knockout viability, CellTiter-Glo, 60 h; at 10 µM; stronger effect = lower value
[5] = viability of PTEN-null HCT116 cells – cell-based, HCT116 clonal line, CellTiter-Glo, pilot screen (AID 824;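 active = viability at or below 27.92% in each of two runs, the all-compound median minus 4 SD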;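 also: 0% = 20 µM Hyamine control and 100% = vehicle cell control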); conditions: HCT116 PTEN-deleted viability, 60 h, at 10 µM, stronger effect = lower value
[6] = RAM pathway blockade in budding yeast – dse1pr::URA3 reporter, 5-FOA selection, pilot screen (AID 869;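 active = inhibition over a set limit, the all-compound mean plus 3 SD, in both replicate runs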;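 also: 0% = DMSO wells with no growth and 100% = 10 µM 1-NA-PP1 with full growth; RAM network block rescues cells from 5-FOA so hits raise OD615 growth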); conditions: S. cerevisiae dse1pr::URA3 5-FOA growth, OD615, 2 d; at 10 µM; stronger effect = higher value; strain carries analog-sensitive mutant Cbk1 kinase
[7] = RAM signaling pathway blockade in yeast – S. cerevisiae, Pdr1DBD-CYC8 efflux-inhibited sensitized strain, primary screen (AID 1298);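 also: 0% = DMSO untreated cells without growth and 100% = 10 µM 1-NA-PP1 full growth; higher means more yeast growth rescued from 5-FOA killing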; conditions: S. cerevisiae cbk1-as DSE1-URA3 strain, 5-FOA growth OD615, 2 d; at 50 µM; stronger effect = higher value

CN(C)c1nc(N)nc(N(c2ccccc2)c2ccccc2)n1
inactive: growth inhibition [1] -12.3% | growth inhibition [2] -28.1% | viability increase [3] -2.5% | viability [4] 93.6% | viability [5] 90.8% | inhibition [6] -0.635% | RAM network inhibition [7] 2.96%

COC(=O)c1ccccc1Nc1cc(C)nc2nc(C)nn12
inactive: growth inhibition [1] -5.25% | growth inhibition [2] 0.455% | viability increase [3] -3.74% | viability [4] 105% | viability [5] 115% | inhibition [6] -0.315% | RAM network inhibition [7] 1.72%

CCOc1ccc2ccccc2c1C(=O)Nc1cc(=O)n(C)c(=O)n1C
inactive: growth inhibition [1] -8.05% | growth inhibition [2] -21.5% | viability increase [3] 0.11% | viability [4] 107% | viability [5] 94.4% | inhibition [6] 1.17% | RAM network inhibition [7] -1.04%

CCOC(=O)CC1C(=O)NCCN1C(=O)c1cc2c(=O)n3ccccc3nc2s1 (stereo not drawn)
inactive: growth inhibition [1] -13.7% | growth inhibition [2] 0.575% | viability increase [3] 1.22% | viability [4] 95.3% | viability [5] 95.5% | inhibition [6] 1% | RAM network inhibition [7] 6.8%

O=C(O)c1c(F)c(F)c(F)c(F)c1-c1ccc(Cl)cc1
inactive: growth inhibition [1] -20% | growth inhibition [2] -19.6% | viability increase [3] -1.76% | viability [4] 98.9% | viability [5] 98.9% | inhibition [6] -0.105% | RAM network inhibition [7] 5.79%

COc1cccc(C(=O)Nc2nnc(-c3ccc(F)cc3)o2)c1
inactive: growth inhibition [1] -12.2% | growth inhibition [2] -0.875% | viability increase [3] -3.38% | viability [4] 29% | viability [5] 32% | inhibition [6] 0.4% | RAM network inhibition [7] 0.21%

Cc1noc(C)c1S(=O)(=O)N(CC(=O)Nc1ccc2c(c1)OCCO2)c1ccc(C(C)C)cc1
inactive: growth inhibition [1] -19.3% | growth inhibition [2] -5.11% | viability increase [3] -5.12% | viability [4] 56.8% | viability [5] 48.7% | inhibition [6] 1.71% | RAM network inhibition [7] 1.99%

CCSCCOC(=O)C1=C(C)NC(=O)NC1c1cc(OC)ccc1OC (stereo not drawn)
inactive: growth inhibition [1] -4.26% | growth inhibition [2] 4.14% | viability increase [3] -1.14% | viability [4] 86.9% | viability [5] 90.8% | inhibition [6] 1.79% | RAM network inhibition [7] 2.39%

COc1ccccc1N1CCN(c2cc(C)nc3nc(C)nn23)CC1
inactive: growth inhibition [1] -9.41% | growth inhibition [2] -13.6% | viability increase [3] -4.75% | viability [4] 85.7% | viability [5] 83.6% | inhibition [6] 2.03% | RAM network inhibition [7] -0.21%

CC1CCN(CC(C)OC(=O)c2ccc3c(c2)OCCO3)CC1 (stereo not drawn)
inactive: growth inhibition [1] -8.49% | growth inhibition [2] 6.58% | viability increase [3] -0.68% | viability [4] 112% | viability [5] 105% | inhibition [6] 1.62% | RAM network inhibition [7] 3.4%

CNC(=O)c1c(N)sc2c1CCCCC2
inactive: growth inhibition [1] -2.01% | growth inhibition [2] 8.19% | viability increase [3] -3.12% | viability [4] 88.8% | viability [5] 88.1% | inhibition [6] 1.19% | RAM network inhibition [7] 4.13%

Cc1cc(C(=O)Nc2ccc3c(c2)OCCO3)co1
inactive: growth inhibition [1] -4.03% | growth inhibition [2] 5.26% | viability increase [3] -0.16% | viability [4] 96.7% | viability [5] 92.1% | inhibition [6] 0.06% | RAM network inhibition [7] -0.41%

CC(Oc1ccc(Cl)cc1Cl)C(=O)NCCN1CCOCC1 (stereo not drawn)
inactive: growth inhibition [1] -8.7% | growth inhibition [2] 4.87% | viability increase [3] -2.33% | viability [4] 100% | viability [5] 97.5% | inhibition [6] -0.29% | RAM network inhibition [7] 1.53%

O=C(CC1Sc2ccccc2NC1=O)Nc1cccc(C(=O)O)c1 (stereo not drawn)
inactive: growth inhibition [1] 0.01% | growth inhibition [2] 8.77% | viability increase [3] -0.43% | viability [4] 101% | viability [5] 87% | inhibition [6] 1.14% | RAM network inhibition [7] 4.51%

CSc1nc2ccc(NS(=O)(=O)c3ccc4c(c3)OCCO4)cc2s1
inactive: growth inhibition [1] 0.175% | growth inhibition [2] 0.53% | viability increase [3] 0.31% | viability [4] 90.8% | viability [5] 88.4% | inhibition [6] 0.865% | RAM network inhibition [7] 5.46%

O=C(CSc1nccc2ccccc12)N1CCN(c2ccccn2)CC1
inactive: growth inhibition [1] -3.48% | growth inhibition [2] 8.46% | viability increase [3] -2.78% | viability [4] 97.5% | viability [5] 99.8% | inhibition [6] 0.295% | RAM network inhibition [7] -0.26%

COc1ccccc1CNC(=O)CCn1c(=O)oc2ccccc21
inactive: growth inhibition [1] 5.65% | growth inhibition [2] 6.41% | viability increase [3] -3.05% | viability [4] 104% | viability [5] 96.2% | inhibition [6] 2.48% | RAM network inhibition [7] 5.75%

Brc1cnc(N2CCCC2)nc1N1CCCCC1
inactive: growth inhibition [1] -5.12% | growth inhibition [2] 2.11% | viability increase [3] -2.63% | viability [4] 86.2% | viability [5] 84.4% | inhibition [6] 2.09% | RAM network inhibition [7] 0%

CNc1oc(C)nc1S(=O)(=O)c1ccccc1
inactive: growth inhibition [1] -13.1% | growth inhibition [2] -7.71% | viability increase [3] -0.15% | viability [4] 99.9% | viability [5] 98.1% | inhibition [6] 1.98% | RAM network inhibition [7] 0.25%

COCC(C)N=Cc1c(O)[nH]c2ccccc12 (stereo not drawn)
inactive: growth inhibition [1] 0.585% | growth inhibition [2] 1.21% | viability increase [3] -2.38% | viability [4] 92.1% | viability [5] 97.5% | inhibition [6] 0.82% | RAM network inhibition [7] -1.18%

COc1ccc(C2C(C(=O)Nc3cccnc3)=C(C)Nc3nc(-c4ccco4)nn32)cc1 (stereo not drawn)
inactive: growth inhibition [1] 4.86% | growth inhibition [2] -9.13% | viability increase [3] -1.69% | viability [4] 108% | viability [5] 104% | inhibition [6] 0.55% | RAM network inhibition [7] 2.07%

O=C1C2CCCN2C(c2ccccc2)N1c1ccc(F)cc1 (stereo not drawn)
inactive: growth inhibition [1] -1.42% | growth inhibition [2] 3.23% | viability increase [3] -2.06% | viability [4] 96.9% | viability [5] 89.3% | inhibition [6] 2.05% | RAM network inhibition [7] 2.34%

O=C(c1ccccc1)c1ccc2nc(N3CCN(C(=O)c4ccco4)CC3)c3nncn3c2c1
inactive: growth inhibition [1] -3.47% | growth inhibition [2] 11.3% | viability increase [3] -3.94% | viability [4] 65.3% | viability [5] 72.7% | inhibition [6] 2.05% | RAM network inhibition [7] -0.16%

O=C1CNC(=O)/C1=C\N1CCN(C(c2ccccc2)c2ccccc2)CC1
inactive: growth inhibition [1] 5.72% | growth inhibition [2] 9.98% | viability increase [3] -2.16% | viability [4] 99.2% | viability [5] 101% | inhibition [6] 2.48% | RAM network inhibition [7] 1.6%
